In ChEMBL document CHEMBL4477241, “Structure-Activity Relationship Studies for Enhancer of Zeste Homologue 2 (EZH2) and Enhancer of Zeste Homologue 1 (EZH1) Inhibitors” (J Med Chem, 2016):

Key:
[1] = target: T1, Histone-lysine N-methyltransferase EZH1 (Homo sapiens, UniProt Q92800); assay: Inhibition of EZH1 histone methyltransferase activity of EZH1/EED/SUZ12/RBBP4/AEBP2 protein complex (unknown origin) using histone H3 peptide as substrate (21 to 44 residues) in presence of [3H]-S-adenosylmethionine after 2 hrs by scintillation proximity assay
T1 sequence (Q92800 whole entry): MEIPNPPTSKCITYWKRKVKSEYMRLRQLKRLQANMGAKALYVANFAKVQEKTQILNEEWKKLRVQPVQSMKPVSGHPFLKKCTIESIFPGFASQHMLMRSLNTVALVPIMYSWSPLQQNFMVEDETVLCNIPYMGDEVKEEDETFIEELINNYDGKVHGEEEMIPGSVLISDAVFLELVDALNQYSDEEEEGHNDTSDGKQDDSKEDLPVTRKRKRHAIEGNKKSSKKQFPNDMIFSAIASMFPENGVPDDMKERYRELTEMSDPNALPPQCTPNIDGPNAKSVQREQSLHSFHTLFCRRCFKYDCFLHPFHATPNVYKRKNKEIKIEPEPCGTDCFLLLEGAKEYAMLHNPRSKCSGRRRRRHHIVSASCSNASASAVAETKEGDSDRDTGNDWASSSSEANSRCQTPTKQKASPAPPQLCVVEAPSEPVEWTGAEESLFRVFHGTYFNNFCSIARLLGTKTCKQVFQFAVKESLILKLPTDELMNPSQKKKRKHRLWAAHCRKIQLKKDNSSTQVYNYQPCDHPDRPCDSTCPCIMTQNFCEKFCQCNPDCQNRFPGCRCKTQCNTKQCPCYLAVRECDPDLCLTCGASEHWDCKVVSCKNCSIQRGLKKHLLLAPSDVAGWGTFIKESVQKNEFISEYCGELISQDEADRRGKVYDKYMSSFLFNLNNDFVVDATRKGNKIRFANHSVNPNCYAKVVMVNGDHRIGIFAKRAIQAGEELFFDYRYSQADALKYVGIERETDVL
Outline: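 10 nM EZH1 pentameric complex with 4 μM 3H-SAM and 1 μM biotinylated H3(21–44) in 20 mM Tris-HCl pH 8, 5 mM DTT, 0.01% Triton X-100. Reaction run 1 h at 23 °C, stopped with guanidine hydrochloride, then captured 2 h on a streptavidin flash plate. Counts normalized to no-compound (100%) and no-enzyme (0%) controls.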

[2] = target: Histone-lysine N-methyltransferase EZH2 (Homo sapiens, UniProt O75530+Q15022+Q15910); assay: Inhibition of EZH2 histone methyltransferase activity of EZH2/EED/SUZ12 protein complex (unknown origin) using histone H3 peptide as substrate (21 to 44 residues) in presence of [3H]-S-adenosylmethionine after 2 hrs by scintillation proximity assay
Histone-lysine N-methyltransferase EZH2, sequence (Q15910 whole entry, the tested form may be a part, one chain of several): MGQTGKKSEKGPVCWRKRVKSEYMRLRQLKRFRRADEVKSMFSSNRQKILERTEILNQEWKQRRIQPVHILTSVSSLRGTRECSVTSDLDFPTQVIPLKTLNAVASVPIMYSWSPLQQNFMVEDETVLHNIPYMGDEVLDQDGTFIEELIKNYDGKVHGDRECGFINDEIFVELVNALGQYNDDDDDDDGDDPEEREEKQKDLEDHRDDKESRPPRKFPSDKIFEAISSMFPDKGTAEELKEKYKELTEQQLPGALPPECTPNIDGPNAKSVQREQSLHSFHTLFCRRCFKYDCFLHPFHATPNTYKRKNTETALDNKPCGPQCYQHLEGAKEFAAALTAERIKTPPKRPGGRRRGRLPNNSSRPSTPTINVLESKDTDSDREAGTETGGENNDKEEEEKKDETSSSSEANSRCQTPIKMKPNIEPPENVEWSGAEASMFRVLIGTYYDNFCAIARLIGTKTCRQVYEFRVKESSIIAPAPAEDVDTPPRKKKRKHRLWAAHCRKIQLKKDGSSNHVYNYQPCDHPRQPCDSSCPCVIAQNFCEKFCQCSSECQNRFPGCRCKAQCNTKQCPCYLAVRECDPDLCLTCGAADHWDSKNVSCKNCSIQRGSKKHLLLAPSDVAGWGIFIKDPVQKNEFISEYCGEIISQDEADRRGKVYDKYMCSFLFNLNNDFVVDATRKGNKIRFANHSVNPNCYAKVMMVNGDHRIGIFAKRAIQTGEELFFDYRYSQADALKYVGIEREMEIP
Outline: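 20 nM EZH2 trimeric complex with 2 μM 3H-SAM and 1 μM biotinylated H3(21–44) in 20 mM Tris-HCl pH 8, 5 mM DTT, 0.01% Triton X-100. Incubated 1 h at 23 °C, quenched with guanidine hydrochloride, then 2 h streptavidin flash-plate capture. Activity scaled between no-compound and no-enzyme counts.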

IC50 [1]: 810 nM
IC50 [2]: 12 nM
SMILES: CCc1cc(C)[nH]c(=O)c1CNC(=O)c1cc(-c2ccc(N3CCN(C(C)C)CC3)nc2)cc2c1cnn2C(C)C
